This is an account of results in article PMC7153518 (ACS chemical neuroscience, 2020).

One data set deals with human TRPM8 (hTRPM8) (Homo sapiens, UniProt Q7Z2W7). The format is cell-based.
A further data set has as its target human TRPA1 (Homo sapiens, UniProt O75762). Put plainly: FLIPR Ca2+ flux assay. The conditions noted are these: for hTRPA1% activation: normalized to Emax of AITC (300 μM); for hTRPA1% inhibition: vs EC80 of AITC (10 μM). The format is cell-based. (In general: Calcium assays in cells follow changes in intracellular calcium, usually with a dye or a luminescent sensor.)

The next data set concerns the target human TRPV1 (Homo sapiens, UniProt Q8NER1). Kind of data set: FLIPR Ca2+ flux assay. The conditions noted are these: for hTRPV1% activation: normalized to Emax of capsaicin (3 μM); for hTRPV1% inhibition: vs EC80 of capsaicin (0.1 μM). The format is cell-based.
Data set [1] is described as follows: Metabolic stability in mouse liver microsomes. The format is in vitro ADME. The conditions noted are these: male, CD-1, mouse. On the technique in general: Microsomes from liver hold many membrane-bound enzymes, among them those of drug oxidation.
The test system of data set [2] is icilin-induced WDS in mice. Kind of data set: Wet dog shakes. Type of data set: in vivo.
Data set [3] has as its system Oxaliplatin (OXP)-induced cold allodynia in C57 mice. Kind of data set: Oxaliplatin-induced cold allodynia, acetone test. Type of data set: in vivo. Summed up: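 Male C57 mice received oxaliplatin (6 mg/kg) on days 1, 3 and 5, with saline and 5% mannitol given i.p., and were tested on day 7. Test compound (DMSO stock diluted in saline, 0.1–1 μg) was injected once into the right hind paw plantar surface. After about 30 min habituation on mesh, acetone-drop cold responses were followed over time. Mean ± SEM, n = 6; one-way ANOVA, Dunnett's.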

The test system of data set [4] is TRPM8. The conditions noted are these: read-out: IC50 (whole-cell patch clamp); cited from earlier work. (In patch-clamp work, channel activity is measured electrically.)
A further data set addresses human TRPM8 (Homo sapiens, UniProt Q7Z2W7). The settings on record: cited from earlier work.
Data set [5] concerns TRPM8. The conditions noted are these: read-out: EC50 previously reported; CHO cells / mouse TRPM8; cited from earlier work.
The next data set relates to TRPA1. The conditions noted are these: read-out: TRPA1 IC50; vs the effect of 80 μM AITC; cited from earlier work.
The mark [6] stands for this setting: after single administration of 0.1 and 1 μg.

Entries after “also recorded” stand apart in the source; their conditions may differ. Read-outs that look alike come from different tables or passages of the source.

In general, inhibition refers to the drop in the measured response relative to a control, in per cent. One may read the microsomal CLint as the rate of metabolic loss divided by the concentration. Low readings indicate slow turnover, high ones rapid turnover. What is called EC50 is the concentration needed to bring the measured effect to its halfway point.

Sequence of human TRPM8 (Q7Z2W7 whole entry): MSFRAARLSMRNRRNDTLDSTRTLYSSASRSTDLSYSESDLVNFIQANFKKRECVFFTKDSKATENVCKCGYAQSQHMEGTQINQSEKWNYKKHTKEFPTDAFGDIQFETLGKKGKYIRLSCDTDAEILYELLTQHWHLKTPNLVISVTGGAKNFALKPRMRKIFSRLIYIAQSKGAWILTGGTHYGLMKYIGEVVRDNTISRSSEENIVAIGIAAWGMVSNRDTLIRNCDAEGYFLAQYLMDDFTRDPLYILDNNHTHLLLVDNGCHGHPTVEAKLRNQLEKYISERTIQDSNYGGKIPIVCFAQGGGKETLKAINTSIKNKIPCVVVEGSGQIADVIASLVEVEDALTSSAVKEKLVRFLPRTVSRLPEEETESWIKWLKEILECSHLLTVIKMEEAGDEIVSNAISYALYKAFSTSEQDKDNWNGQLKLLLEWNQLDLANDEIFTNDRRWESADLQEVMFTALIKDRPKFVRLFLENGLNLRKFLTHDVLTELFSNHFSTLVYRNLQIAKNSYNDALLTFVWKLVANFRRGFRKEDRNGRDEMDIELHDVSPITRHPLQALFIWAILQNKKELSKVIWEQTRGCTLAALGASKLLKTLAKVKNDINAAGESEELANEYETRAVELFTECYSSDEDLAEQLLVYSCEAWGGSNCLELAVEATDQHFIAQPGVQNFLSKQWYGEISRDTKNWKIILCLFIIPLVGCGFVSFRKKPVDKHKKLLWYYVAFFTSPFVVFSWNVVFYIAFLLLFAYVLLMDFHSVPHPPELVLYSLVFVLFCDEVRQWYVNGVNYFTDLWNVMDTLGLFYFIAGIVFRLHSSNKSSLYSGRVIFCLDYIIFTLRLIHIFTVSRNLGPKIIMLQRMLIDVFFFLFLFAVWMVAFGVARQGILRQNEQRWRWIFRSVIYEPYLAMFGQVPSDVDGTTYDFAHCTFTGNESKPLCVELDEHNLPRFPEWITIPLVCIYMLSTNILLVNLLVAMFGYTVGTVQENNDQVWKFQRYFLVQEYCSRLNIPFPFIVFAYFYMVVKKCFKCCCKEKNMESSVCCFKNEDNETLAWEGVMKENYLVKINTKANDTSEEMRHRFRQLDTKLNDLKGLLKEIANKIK
Sequence of human TRPM8 (hTRPM8) (Q7Z2W7 whole entry): as above
Sequence of human TRPV1 (Q8NER1 whole entry): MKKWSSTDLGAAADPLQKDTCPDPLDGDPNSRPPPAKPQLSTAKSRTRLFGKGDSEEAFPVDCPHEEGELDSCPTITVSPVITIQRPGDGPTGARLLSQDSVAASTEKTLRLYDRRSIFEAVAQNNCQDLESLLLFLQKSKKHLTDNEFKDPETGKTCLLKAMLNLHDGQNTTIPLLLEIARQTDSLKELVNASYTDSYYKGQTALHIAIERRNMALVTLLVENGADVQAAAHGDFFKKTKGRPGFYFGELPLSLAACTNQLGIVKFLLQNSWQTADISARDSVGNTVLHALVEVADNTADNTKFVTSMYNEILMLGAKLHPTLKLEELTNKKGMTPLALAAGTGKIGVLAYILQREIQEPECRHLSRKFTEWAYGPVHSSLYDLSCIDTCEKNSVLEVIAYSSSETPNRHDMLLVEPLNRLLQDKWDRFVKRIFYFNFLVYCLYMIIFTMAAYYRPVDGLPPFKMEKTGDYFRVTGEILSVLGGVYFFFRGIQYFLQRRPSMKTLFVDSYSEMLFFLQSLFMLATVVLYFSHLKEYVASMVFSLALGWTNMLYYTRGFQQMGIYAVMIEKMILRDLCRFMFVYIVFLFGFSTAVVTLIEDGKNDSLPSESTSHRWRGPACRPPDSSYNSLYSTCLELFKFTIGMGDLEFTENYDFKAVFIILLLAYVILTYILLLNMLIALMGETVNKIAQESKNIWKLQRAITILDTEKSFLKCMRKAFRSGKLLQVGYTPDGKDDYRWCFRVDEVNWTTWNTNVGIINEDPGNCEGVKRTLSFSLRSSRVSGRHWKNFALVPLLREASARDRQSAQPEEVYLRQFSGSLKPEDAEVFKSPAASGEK
Sequence of human TRPA1 (O75762 whole entry): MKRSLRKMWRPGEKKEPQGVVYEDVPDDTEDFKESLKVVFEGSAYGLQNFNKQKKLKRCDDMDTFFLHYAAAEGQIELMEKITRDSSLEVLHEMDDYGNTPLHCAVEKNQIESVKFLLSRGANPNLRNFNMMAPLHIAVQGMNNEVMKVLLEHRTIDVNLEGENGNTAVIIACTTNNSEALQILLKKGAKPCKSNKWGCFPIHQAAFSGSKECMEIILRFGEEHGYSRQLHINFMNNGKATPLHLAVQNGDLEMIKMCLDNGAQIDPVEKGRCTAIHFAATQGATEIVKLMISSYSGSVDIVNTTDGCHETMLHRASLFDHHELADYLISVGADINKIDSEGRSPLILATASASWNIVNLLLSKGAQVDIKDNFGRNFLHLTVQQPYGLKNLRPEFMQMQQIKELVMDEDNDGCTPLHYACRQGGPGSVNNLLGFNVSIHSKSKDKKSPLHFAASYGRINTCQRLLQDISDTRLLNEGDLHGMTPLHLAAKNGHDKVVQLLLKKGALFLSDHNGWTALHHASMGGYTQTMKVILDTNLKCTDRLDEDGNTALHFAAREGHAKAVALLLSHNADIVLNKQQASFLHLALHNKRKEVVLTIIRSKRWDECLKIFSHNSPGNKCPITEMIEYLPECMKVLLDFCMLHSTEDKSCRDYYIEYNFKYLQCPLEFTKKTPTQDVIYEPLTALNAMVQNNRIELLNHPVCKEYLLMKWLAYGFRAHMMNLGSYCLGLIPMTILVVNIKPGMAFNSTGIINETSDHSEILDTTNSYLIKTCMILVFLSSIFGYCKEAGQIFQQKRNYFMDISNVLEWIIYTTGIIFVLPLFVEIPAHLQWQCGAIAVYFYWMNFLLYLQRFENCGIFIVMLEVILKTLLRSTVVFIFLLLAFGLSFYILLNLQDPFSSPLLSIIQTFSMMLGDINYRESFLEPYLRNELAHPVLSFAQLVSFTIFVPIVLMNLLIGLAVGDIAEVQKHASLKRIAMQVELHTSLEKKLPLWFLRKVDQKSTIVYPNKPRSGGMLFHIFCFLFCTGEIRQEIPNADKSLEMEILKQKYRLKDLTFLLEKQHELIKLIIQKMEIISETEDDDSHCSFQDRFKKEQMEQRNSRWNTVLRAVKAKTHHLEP

`O=C(N[C@H]1CC[C@@H]2CCCC[C@@H]2C1)c1ccc(-c2ccccc2)cc1` (racemic) [Compound 12, N-((2SR,9RS,10SR)-Decahydronaphthalen-2-yl)-[1,1′-biphenyl]-4-carboxamide]: the “higher potency than the diastereomeric mixture (10)” value on human TRPM8 (hTRPM8) (ratio of IC50 values) is listed as 4 fold. Also, on human TRPA1 (concn tested 3 nM), the hTRPA1% activation is on record as −2.3 ± 1.0% and the hTRPA1% inhibition is −0.3 ± 3%. In addition, on human TRPA1 (concn tested 30 nM), the hTRPA1% activation is −2.1 ± 0.5% and the hTRPA1% inhibition is reported as 5 ± 9%. Moreover, at human TRPV1 (concn tested 3 nM), the hTRPV1% activation turned out to be 2 ± 1% and the hTRPV1% inhibition is listed as −12 ± 3%. At human TRPV1 (concn tested 30 nM), the hTRPV1% activation was 3 ± 1% and the hTRPV1% inhibition stood at 1.0 ± 2%.
As for `CC1CCC(C(C)C)C(NC(=O)c2ccc(-c3ccccc3)cc2)C1` (centres unmarked) [Compound 2, N-(2-Isopropyl-5-methylcyclohexyl)-[1,1′-biphenyl]-4-carboxamide], at human TRPM8 (hTRPM8) (ratio of IC50 values), the “increase of hTRPM8 activity relative to 1” value is 30 fold.
In the case of `O=C(NC1CCCCCC1)c1ccc(-c2ccccc2)cc1` [Compound 5, N-Cycloheptyl-[1,1′-biphenyl]-4-Carboxamide], on human TRPM8 (hTRPM8) (ratio of IC50 values), the “improvement of hTRPM8 potency relative to 2” value is reported as 8–9 fold. In addition, the results for the hTRPA1% activation on human TRPA1 (concn tested 100 nM) and on human TRPA1 (concn tested 1 μM) were 0.1 ± 0.7% and 0.8 ± 0.5%, respectively. Besides, the hTRPV1% activation at human TRPV1 (concn tested 100 nM) is given as 0.0 ± 1.0%; on human TRPV1 (concn tested 1 μM), 0.6 ± 1.5%.
As to `O=C(NC1CCCCCCC1)c1ccc(-c2ccccc2)cc1` [Compound 7, N-Cyclooctyl-[1,1′-biphenyl]-4-carboxamide], the “improvement of hTRPM8 potency relative to 2” value at human TRPM8 (hTRPM8) (ratio of IC50 values) is on record as 8–9 fold. Moreover, the hTRPA1% activation at human TRPA1 (concn tested 100 nM) was −1.0 ± 0.1%; on human TRPA1 (concn tested 1 μM), −1.5 ± 0.9%. The hTRPV1% activation on human TRPV1 (concn tested 100 nM) is recorded as −1.9 ± 0.7%; at human TRPV1 (concn tested 1 μM), −3.2 ± 0.6%.
With `O=C(NC1CCCc2ccccc21)c1ccc(-c2ccccc2)cc1` (centres unmarked) [Compound 9, N-(1,2,3,4-Tetrahydronaphthalen-1-yl)-[1,1′-biphenyl]-4-carbox-amide], on human TRPM8 (hTRPM8) (ratio of IC50 values), the “loss of potency vs 8” value is listed as 3 fold.
With `O=C(NC1CCC2CCCCC2C1)c1ccc(-c2ccccc2)cc1` (centres unmarked) [Compound 10, N-(Decahydronaphthalen-2-yl)-[1,1′-biphenyl]-4-carboxamide], the “enhancement of TRPM8 potency relative to 8” value on human TRPM8 (hTRPM8) (ratio of IC50 values) turned out to be 3500 fold. At human TRPM8 (hTRPM8) (ratio of IC50 values), the “higher potency than cycloheptyl 5 and cyclooctyl 7” value is listed as 10 fold. For the same molecule, the hTRPA1% activation at human TRPA1 (concn tested 10 nM) was 0.2 ± 0.4%; at human TRPA1 (concn tested 100 nM), −1.1 ± 0.2%. In addition, the inhibition at 0.1 µM at human TRPV1 (HEK293, read-out: hTRPV1% inhibition) stood at 2 ± 3%. Also, the hTRPV1% activation was 2.4 ± 0.8% on human TRPV1 (concn tested 10 nM) and 2.3 ± 0.9% on human TRPV1 (concn tested 100 nM).
Regarding `O=C(NC1CCc2ccccc2C1)c1ccc(-c2ccccc2)cc1` (centres unmarked) [Compound 11, N-(1,2,3,4-Tetrahydronaphthalen-2-yl)-[1,1′-biphenyl]-4-carbox-amide], at human TRPM8 (hTRPM8) (ratio of IC50 values), the “decrease of hTRPM8 potency (vs 10)” value is reported as 9 fold. For the same molecule, the results for the hTRPA1% activation at human TRPA1 (concn tested 100 nM) and at human TRPA1 (concn tested 1 μM) were −0.1 ± 0.5% and −0.8 ± 0.6%, respectively. The hTRPA1% inhibition on human TRPA1 (concn tested 100 nM) is reported as 3 ± 6%; at human TRPA1 (concn tested 1 μM) it was 4 ± 1%. Moreover, the hTRPV1% activation on human TRPV1 (concn tested 100 nM) is −1.8 ± 0.9%; on human TRPV1 (concn tested 1 μM), −0.7 ± 1.5%. For the same molecule, the hTRPV1% inhibition at human TRPV1 (concn tested 100 nM) is given as −3.1 ± 0.6%; on human TRPV1 (concn tested 1 μM) it was 13 ± 3%.
In the case of `O=C(NC1CCC2(CCCCC2)CC1)c1ccc(-c2ccccc2)cc1` [Compound 13, N-(Spiro[5.5]undecan-3-yl)-[1,1′-biphenyl]-4-carboxamide], the values for the hTRPA1% activation at human TRPA1 (concn tested 100 nM) and at human TRPA1 (concn tested 1 μM) were 0.2 ± 0.5% and −0.2 ± 1.1%, respectively. Moreover, the hTRPV1% activation at human TRPV1 (concn tested 100 nM) is recorded as −1.0 ± 0.4%; on human TRPV1 (concn tested 1 μM), 0.7 ± 0.2%.
Take `O=C(NC1CCC2(CCCC2)CC1)c1ccc(-c2ccccc2)cc1` [Compound 14, N-(Spiro[4.5]decan-8-yl)-[1,1′-biphenyl]-4-carboxamide]: the “effect on menthol-evoked TRPM8-mediated Ca2+ entry” value at human TRPM8 (hTRPM8) (3 nM compound vs maximal (100 μM) menthol) is recorded as “significantly (P < 0.01) reduce”. The “effect on icilin-induced Ca2+ influx at higher concentrations” value at human TRPM8 (hTRPM8) (icilin 500 nM) is “nearly abolishes”. In addition, the hTRPA1% activation at human TRPA1 (concn tested 3 nM) is on record as −0.8 ± 0.4%; on human TRPA1 (concn tested 30 nM), 0.1 ± 1.2%. The hTRPV1% activation at human TRPV1 (concn tested 3 nM) was 1 ± 1%; on human TRPV1 (concn tested 30 nM) it was 1 ± 2%. Also, the intrinsic clearance (microsomal CLint) at 1 μM in data set [1] (liver microsomes) came to 45.5 µL/min/mg. In addition, in data set [2] (50 mg/kg s.c., compared with gabapentin 25 mg/kg s.c.), the “inhibition of WDS at the highest dose” value is given as “efficacy comparable to that observed with a standard analgesic dose of gabapentin”. In data set [2] (1, 30 and 50 mg/kg s.c. 30 min before icilin 10 mg/kg i.p., WDS counted over 30 min, n = 6), the “effect on icilin-triggered wet dog shakes” value is given as “dose-dependently blocks; also recorded: marked, dose-dependent antinociceptive behavior”. Also, the “effect on OXP effects at 60 min” value in data set [3] (60 min after administration) was “significantly suppresses OXP effects”. Further, the “time at which attenuated cold allodynia is evident” value in [3] (setting [6]) was determined as 15 min. In data set [3] (setting [6]), the “time of maximum inhibition of cold allodynia” value is 30 min.
With `O=C(NC12CC3CC(CC(C3)C1)C2)c1ccc(-c2ccccc2)cc1` [Compound 15, N-(Adamantan-1-yl)-[1,1′-biphenyl]-4-carboxamide], the results for the hTRPA1% activation at human TRPA1 (concn tested 30 nM) and at human TRPA1 (concn tested 300 nM) were −2.6 ± 0.5% and −1.5 ± 0.4%, respectively. Also, the hTRPV1% activation on human TRPV1 (concn tested 30 nM) is reported as 1.0 ± 0.2%; at human TRPV1 (concn tested 300 nM), 1 ± 2%.
For `COc1cc(CN(CCN)C(=O)OC(C)c2ccccc2)ccc1OCc1ccccc1` (centres unmarked) [PBMC], in the data set on TRPM8 [4], the IC50 is 0.4 to 0.6 nM.
Regarding `C[C@H](c1ccc(F)cc1)N(Cc1cccc(C(=O)O)c1)C(=O)c1cnc2ccccc2c1` [PF-05105679], the IC50 on human TRPM8 (read-out: human TRPM8 IC50, WS-12-mediated activation) is 181 ± 7.21 nM; on human TRPM8 (read-out: human TRPM8 IC50, voltage-mediated activation), 103 ± 29.4 nM.
Take `O=C(O)c1ccc(S(=O)(=O)N(Cc2ccc(OC(F)(F)F)cc2)c2ncc(C(F)(F)F)cc2Cl)cc1` [RQ-00203078]: the IC50 at human TRPM8 (read-out: reported potency at hTRPM8) is < 10 nM.
`O=C1NC(c2cccc([N+](=O)[O-])c2)=CCN1c1ccccc1O` [icilin, 3-(2-hydroxyphenyl)-6-(3-nitrophenyl)-3,4-dihydropyrimidin-2(1H)-one]: the EC50 in the data set on TRPM8 [5] is 120 to 200 nM.
With `Cl.Cl.Cl.Cl.Cl.Cl.N.N.N.N.N.N.N.N.N.N.N.N.N.N.[O-2].[O-2].[Ru+3].[Ru+3].[Ru+4]` [ruthenium red, reference compound], the IC50 was 162 ± 33 nM at human TRPA1 (read-out: TRPA1 IC50, vs AITC (10 μM)-activated [Ca2+]i release) and 29 ± 6 nM in the data set on TRPA1.
Turning to `C[C@]12CC[C@H]3[C@@H](CCC4=CC(=O)CC[C@@]43C)[C@@H]1CC[C@@H]2O` [testosterone, reference compound], the microsomal CLint in [1] (microsomes) was 372 µL/min/mg.
